In ChEMBL document CHEMBL1275329, “Fruitful adrenergic α(2C)-agonism/α(2A)-antagonism combination to prevent and contrast morphine tolerance and dependence” (J Med Chem, 2010):
Activity calls are given as the source filed them. No cut-off for these calls is given here.

Assays:
[1] = biological target: T1, Alpha-2C adrenergic receptor (Homo sapiens) (UniProt P18825); assay: Agonist activity at human Alpha-2C adrenoceptor expressed in CHO cells assessed as induction of extracellular acidification by microphysiometry relative to (-)noradrenaline; assay type: functional, cell-based
T1 sequence (whole entry): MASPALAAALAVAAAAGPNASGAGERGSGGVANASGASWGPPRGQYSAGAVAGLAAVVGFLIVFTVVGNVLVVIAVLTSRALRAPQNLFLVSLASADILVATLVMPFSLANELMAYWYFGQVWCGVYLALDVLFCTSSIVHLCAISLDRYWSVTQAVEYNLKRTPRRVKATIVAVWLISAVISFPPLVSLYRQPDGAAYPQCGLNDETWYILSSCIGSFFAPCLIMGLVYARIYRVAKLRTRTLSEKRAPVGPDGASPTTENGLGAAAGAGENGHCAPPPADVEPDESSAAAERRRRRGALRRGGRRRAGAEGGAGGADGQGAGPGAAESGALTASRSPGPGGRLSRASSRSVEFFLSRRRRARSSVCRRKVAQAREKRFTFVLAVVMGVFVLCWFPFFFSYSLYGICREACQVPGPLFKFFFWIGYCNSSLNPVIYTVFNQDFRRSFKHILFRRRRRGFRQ
In short: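 Cytosensor microphysiometry on CHO cells stably expressing one human α2-AR subtype, seeded at 3 × 10⁵ cells/cup and grown 24 h at 37 °C. Cells were perfused with bicarbonate-free DMEM and exposed to agonist for 4 min, with 30 min washes between exposures. The read-out is the change in acidification rate: peak after agonist minus the mean of three prior readings. […] Mean ± SEM, 3–6 experiments.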

[2] = biological target: T2, Alpha-2A adrenergic receptor (Homo sapiens, UniProt P08913); assay: Displacement of [3H]RX821002 from human alpha2A adrenoceptor expressed in CHO cells; assay type: cell-based
T2 sequence (P08913 whole entry): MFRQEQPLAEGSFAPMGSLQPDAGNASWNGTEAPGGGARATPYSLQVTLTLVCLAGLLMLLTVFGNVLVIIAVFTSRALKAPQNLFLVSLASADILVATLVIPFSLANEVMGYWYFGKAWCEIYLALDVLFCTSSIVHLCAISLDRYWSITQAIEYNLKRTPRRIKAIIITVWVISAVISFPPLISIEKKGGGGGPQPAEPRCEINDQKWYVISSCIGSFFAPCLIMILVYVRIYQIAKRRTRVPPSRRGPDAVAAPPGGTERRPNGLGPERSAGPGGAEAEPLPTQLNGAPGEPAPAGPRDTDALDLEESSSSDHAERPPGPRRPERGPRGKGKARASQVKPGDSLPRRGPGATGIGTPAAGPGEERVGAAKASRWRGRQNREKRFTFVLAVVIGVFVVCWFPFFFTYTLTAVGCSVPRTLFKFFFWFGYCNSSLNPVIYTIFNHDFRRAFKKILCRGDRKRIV
In short: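 Crude membranes from CHO cells expressing human α2A-AR were incubated in Tris-Mg buffer (50 mM Tris-HCl, 0.5 mM MgCl₂, pH 7.5). Ki came from one- or two-site nonlinear regression and is given as pKi.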

[3] = biological target: T3, Alpha-2B adrenergic receptor (Homo sapiens, UniProt P18089); assay: Displacement of [3H]RX821002 from human alpha2B adrenoceptor expressed in CHO cells; assay type: cell-based
T3 sequence (P18089 whole entry): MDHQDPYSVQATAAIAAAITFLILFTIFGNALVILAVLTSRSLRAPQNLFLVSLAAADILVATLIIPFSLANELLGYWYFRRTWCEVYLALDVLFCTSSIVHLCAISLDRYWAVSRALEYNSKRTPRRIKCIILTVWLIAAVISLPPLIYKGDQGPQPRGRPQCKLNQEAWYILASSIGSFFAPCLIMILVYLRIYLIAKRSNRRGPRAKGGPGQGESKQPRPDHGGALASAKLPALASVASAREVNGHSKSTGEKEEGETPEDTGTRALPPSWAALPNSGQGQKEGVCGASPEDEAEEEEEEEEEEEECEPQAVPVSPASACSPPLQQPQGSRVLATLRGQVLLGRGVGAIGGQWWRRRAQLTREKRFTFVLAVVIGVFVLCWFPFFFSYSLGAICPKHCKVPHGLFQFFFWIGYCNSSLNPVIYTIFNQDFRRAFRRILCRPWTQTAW
In short: (§1)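 Buffer was Tris-Mg (50 mM Tris-HCl, 0.5 mM MgCl2, pH 7.5), competitor 10^-9 to 10^-4 M, 30 min at room temperature. Bound ligand was filtered and counted. Ki by nonlinear one- or two-site fit, reported as pKi.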

[4] = biological target: T4, Alpha-2C adrenergic receptor (Homo sapiens, UniProt P18825); assay: Agonist activity at human Alpha-2C adrenoceptor expressed in CHO cells assessed as induction of extracellular acidification by microphysiometry; assay type: functional, cell-based
T4 sequence (P18825 whole entry): T1 sequence (whole entry)
In short: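 Cytosensor microphysiometry on CHO cells stably expressing one human α2-AR subtype, seeded at 3 × 10⁵ cells/cup and grown 24 h at 37 °C. Cells were perfused with bicarbonate-free DMEM and exposed to agonist for 4 min, with 30 min washes between exposures. The read-out is the change in acidification rate: peak after agonist minus the mean of three prior readings. Mean ± SEM, 3–6 experiments.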

[5] = biological target: T5, Alpha-2B adrenergic receptor (Homo sapiens) (UniProt P18089); conditions: CHO
T5 sequence (whole entry): T3 sequence (P18089 whole entry)

[6] = biological target: T4, Alpha-2C adrenergic receptor; assay: Displacement of [3H]RX821002 from human Alpha-2C adrenoceptor expressed in CHO cells; assay type: cell-based; in short: as §1
[7] = biological target: T2, Alpha-2A adrenergic receptor; assay: Agonist activity at human alpha2A adrenoceptor expressed in CHO cells assessed as induction of extracellular acidification by microphysiometry; assay type: functional, cell-based
In short: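 CHO cells stably expressing human α2A-AR were seeded at 3 × 10⁵ cells/cup and held 24 h at 37 °C under 5% CO₂. They were then perfused at 100 μL/min with bicarbonate-free DMEM containing glutamine and NaCl. Agonist exposure lasted 4 min, with 30 min washes between exposures.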

[8] = biological target: T6, Alpha-2A adrenergic receptor (Homo sapiens) (UniProt P08913); assay: Antagonist activity at human alpha2A adrenoceptor expressed in CHO cells assessed as effect on agonist-induced extracellular acidification by microphysiometry; assay type: functional, cell-based
T6 sequence (whole entry): T2 sequence (P08913 whole entry)
In short: (§2)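 CHO cells stably expressing one human α2-AR subtype were run on the Cytosensor microphysiometer with bicarbonate-free DMEM perfusion. […] Kb = M/(concentration ratio − 1), where the ratio is EC50 with antagonist over EC50 without. Reported as pKb, mean ± SEM of 3–6 experiments.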

[9] = system: Mus musculus; assay: Analgesic effect in CD1 mouse at 0.05 mg/kg, ip by radiant heat tail flick test; assay type: functional, organism-based; parameters: dose 0.05 mg/kg
In short: (§3)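 Male CD-1 mice (25–35 g) received test agent 0.05 mg/kg ip or vehicle 15 min before morphine 5 mg/kg sc. Radiant-heat tail-flick to the lower third of the tail; baseline latency (2–3 s) is the mean of two trials. Latencies were read at 30, 60, 90, 120 and 240 min and expressed as %MPE. 7–8 mice per group, mean ± SEM.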

[10] = system: Mus musculus; assay: Enhancement of morphine-induced analgesic effect in CD1 mouse at 0.05 mg/kg, ip administered 15 mins before morphine dosing measured 30 to 240 mins post morphine challenge by radiant heat tail flick test; assay type: functional, organism-based; parameters: dose 0.05 mg/kg; in short: as §3
[11] = biological target: T5, Alpha-2B adrenergic receptor (Homo sapiens); assay: Antagonist activity at human alpha2B adrenoceptor expressed in CHO cells assessed as effect on agonist-induced extracellular acidification by microphysiometry; assay type: functional, cell-based; in short: as §2
[12] = biological target: T3, Alpha-2B adrenergic receptor; assay: Agonist activity at human alpha2B adrenoceptor expressed in CHO cells assessed as induction of extracellular acidification by microphysiometry
[13] = biological target: T1, Alpha-2C adrenergic receptor (Homo sapiens); assay: Antagonist activity at human Alpha-2C adrenoceptor expressed in CHO cells assessed as effect on agonist-induced extracellular acidification by microphysiometry; assay type: functional, cell-based; in short: as §2
[14] = system: Mus musculus; assay: Reduction in morphine dependence expression in CD1 mouse assessed as decrease in expression of naloxone-precipitated withdrawal syndrome at 0.05 mg/kg, ip administered as single dose […] on test day post morphine challenge […]; assay type: functional, organism-based; parameters: dose 0.05 mg/kg
[15] = system: Mus musculus; assay: Reduction in morphine tolerance acquisition in CD1 mouse assessed as morphine analgesic effect incidence at 0.05 mg/kg, ip bid administered 15 mins before last morphine dosing by radiant heat tail flick test; assay type: functional, organism-based; parameters: dose 0.05 mg/kg
[16] = system: Mus musculus; assay: Toxicity in CD1 mouse assessed as effect on sleep duration at 0.05 mg/kg, ip by pentobarbital sodium induced sleep time assay; assay type: organism-based; parameters: dose 0.05 mg/kg, route intraperitoneal; conditions: in vivo
In short: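 Male CD-1 mice (n = 10 per group) were given test agent 0.05 mg/kg or vehicle, then sodium pentobarbital 50 mg/kg ip 15 min later. Sleep duration, the time from loss to regain of the righting reflex, was recorded in seconds. Mean ± SEM.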

[17] = system: Mus musculus; assay: Reduction in morphine dependence expression in CD1 mouse assessed as decrease in expression of naloxone-precipitated withdrawal syndrome at 0.05 mg/kg, ip bid administered 15 mins before last morphine dosing […]; assay type: functional, organism-based; parameters: dose 0.05 mg/kg
In short: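 In male CD-1 mice, morphine 10 mg/kg sc was given twice daily at 12 h intervals for 6 days, with test agent 0.05 mg/kg ip 15 min before each morphine dose. Jumping was counted, and somatic signs were scored as the sum of rearing, forepaw tremor and teeth chatter. Blind observers; mean ± SEM.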

[18] = system: Mus musculus; assay: Reduction in morphine tolerance acquisition in CD1 mouse assessed as morphine analgesic effect incidence at 0.05 mg/kg, ip administered as single dose 15 mins before last morphine dosing on test day post morphine challenge by radiant heat tail flick test; assay type: functional
In short: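 Tolerance was induced in male CD-1 mice with morphine 10 mg/kg sc twice daily at 12 h intervals for 5 days. On day 5, test agent 0.05 mg/kg ip was given once, 15 min before the last morphine injection. Tail-flick antinociception was read 30 min after that injection and expressed as %MPE, with day 1 vs day 5 compared.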

[19] = system: Mus musculus; assay: Enhancement of morphine-induced analgesic effect in CD1 mouse at 0.05 mg/kg, ip administered 15 mins before morphine dosing measured 30 to 240 mins post morphine challenge in presence of Alpha-2C adrenergic receptor antagonist yohimbine by radiant heat tail flick test; assay type: functional, organism-based; parameters: dose 0.05 mg/kg
In short: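 Male CD-1 mice got yohimbine 1.250 mg/kg ip 15 min before test agent (0.05 mg/kg ip). Test agent was given 15 min before morphine 5 mg/kg sc. Radiant-heat tail-flick latency was read 30–240 min after morphine and expressed as %MPE.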

SMILES | Intrinsic activity [1] | Ki [2] [nM] | Ki [3] [nM] | EC50 [4] [nM] | Ki [6] [nM] | pKb [8] | pKb [11] | also measured
C[C@@H](Oc1ccccc1-c1ccsc1)C1=NCCN1 | 0.7 | 166 | 708 | 100 | 316 |  |  | pEC50 [5]: inactive; EC50 [7]: 3160 nM
CC(Oc1ccccc1-c1cccc(O)c1)C1=NCCN1 (racemic) | 1.15 |  |  |  |  | 6.2 |  | 
C[C@H](Oc1ccccc1-c1ccccc1)C1=NCCN1 | 0.9 |  |  |  |  |  |  | 
C[C@@H](Oc1ccccc1C1CC1)C1=NCCN1 | 0.5 | 44.7 | 562 | 126 | 126 | 6.9 |  | Activity [9]: inactive; pEC50 [5]: inactive; Activity [10]: Active
C[C@H](Oc1ccccc1-c1cccc([N+](=O)[O-])c1)C1=NCCN1 | 0.45 |  |  |  |  | 7.35 | 5.93 | 
CC(Oc1ccccc1-c1ccccc1)C1=NCCN1 (racemic) | 0.8 |  |  |  |  |  |  | 
C[C@H](Oc1ccccc1C1CC1)C1=NCCN1 | 0.9 | 20.9 | 263 | 35.5 | 63.1 | 7.7 |  | Activity [9]: inactive; EC50 [12]: 3160 nM; Activity [10]: Active
CC(Oc1ccccc1-c1ccsc1)C1=NCCN1 (racemic) | 0.85 |  |  |  |  |  |  | pEC50 [5]: inactive
CC(Oc1ccccc1)C1=NCCN1 (racemic) |  |  |  |  |  | 7.01 | 6.2 | pKb [13]: 6.85
C[C@H](Oc1ccccc1-c1ccsc1)C1=NCCN1 | 0.9 | 44.7 | 447 | 6.31 | 126 |  |  | EC50 [12]: 1000 nM; EC50 [7]: 63.1 nM
C[C@@H](Oc1ccccc1-c1cccc(O)c1)C1=NCCN1 | 1 | 39.8 | 316 | 25.1 | 31.6 | 6.4 | 5.67 | 
CC(Oc1ccccc1-c1cccc([N+](=O)[O-])c1)C1=NCCN1 (racemic) | 0.6 |  |  |  |  | 6.8 | 5.9 | 
Clc1cccc(Cl)c1NC1=NCCN1 | 0.6 |  |  |  |  |  |  | 
C=CCc1ccccc1O[C@H](C)C1=NCCN1 | 0.5 |  | 562 | 186 | 178 | 7.4 |  | Activity [14]: Active; Activity [15]: Active; Activity [16]: Non-toxic; Activity [17]: Active; Activity [9]: inactive; Activity [18]: inactive; pEC50 [5]: inactive; Activity [19]: inactive; Activity [10]: Active
CC(Oc1ccccc1C1CC1)C1=NCCN1 (racemic) | 0.9 | 22.9 | 309 | 39.8 | 79.4 | 7 |  | EC50 [12]: 3160 nM
C[C@@H](Oc1ccccc1-c1ccccc1)C1=NCCN1 | 0.7 |  |  |  |  |  |  | 
C[C@@H](Oc1ccccc1-c1cccc([N+](=O)[O-])c1)C1=NCCN1 | 0.8 |  |  |  |  | 7.11 | 6.07 | 
C[C@H](Oc1ccccc1-c1cccc(O)c1)C1=NCCN1 | 0.65 | 97.7 | 1000 | 2510 | 112 | 6 | 5.5 | 
C=CCc1ccccc1O[C@@H](C)C1=NCCN1 | 0.9 |  | 398 | 25.1 | 70.8 | 7.8 |  | Activity [14]: Active; Activity [15]: Active; Activity [16]: Non-toxic; Activity [17]: Active; Activity [9]: inactive; Activity ([18]; route intraperitoneal): 22%; EC50 [12]: 1000 nM; Activity [19]: inactive; Activity [10]: Active
